What was measured:
Type in all cases: organism-based
Mus musculus [1] = test: Toxicity in mouse assessed as mouse survival at 200 mg/kg, ip qd on day 19; parameters: dose 200 mg/kg, route intraperitoneal; settings: in vivo
Outline: (§1)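 Female athymic nude mice were given intraperitoneal injections of 400, 200 or 100 mg/kg, one mouse per dose level. Body weight loss was monitored, and survival was recorded after 19 days.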

Mus musculus [2] = test: Toxicity in mouse assessed as mouse survival at 25 mg/kg, ip qd on day 19; parameters: dose 25 mg/kg, route intraperitoneal; settings: in vivo
Mus musculus [3] = test: Toxicity in mouse assessed as mouse survival at 50 mg/kg, ip qd on day 19; parameters: dose 50 mg/kg, route intraperitoneal; settings: in vivo
Mus musculus [4] = test: Toxicity in mouse assessed as mouse survival at 100 mg/kg, ip qd on day 19; parameters: dose 100 mg/kg, route intraperitoneal; settings: in vivo; outline: as §1
Mus musculus [5] = test: Toxicity in mouse assessed as mouse survival at 400 mg/kg, ip qd on day 19; parameters: dose 400 mg/kg, route intraperitoneal; settings: in vivo; outline: as §1
[6] = Toxicity in mouse assessed as mouse survival administered intraperitoneally once daily measured after 19 days; settings: in vivo, ip; outline: as §1

O=C1NC(=O)C(=Cc2cn(Cc3ccccc3)c3ccccc23)C(=O)N1
Activity (Mus musculus [1]): Toxic
Activity (Mus musculus [2]): Non-toxic
Activity (Mus musculus [3]): Non-toxic
Activity (Mus musculus [4]): Toxic
Activity (Mus musculus [5]): Toxic
MTD at 456 h [6]: 50 mg/kg

CN1C(=O)C(=Cc2cn(Cc3ccccc3)c3ccccc23)C(=O)N(C)C1=O
Activity (Mus musculus [1]): Non-toxic
Activity (Mus musculus [4]): Non-toxic
Activity (Mus musculus [5]): Non-toxic
MTD at 456 h [6]: 400 mg/kg

— ChEMBL document CHEMBL1811814, “Synthesis and evaluation of indole, pyrazole, chromone and pyrimidine based conjugates for tumor growth inhibitory activities--development of highly efficacious cytotoxic agents” (Eur J Med Chem, 2010)
